Results: ChEMBL document CHEMBL1833898, “Dual pro-drugs of 2'-C-methyl guanosine monophosphate as potent and selective inhibitors of hepatitis C virus” (Bioorg Med Chem Lett, 2011)
Calls of active or inactive are those of the source. The calls are words filed in the database; no cut-off is given here.

Columns and labels:
[1] = Cytotoxicity against human HuH7 cells; format: cell-based, Huh-7
[2] = system: Hepatitis C virus; test: Antiviral activity against Hepatitis C virus subtype 1b replicon in human HuH7 cells after 48 hrs by subgenomic replicon assay; format: functional, organism-based, Hepacivirus hominis; details: genotype 1b, Huh-7, 48 h
[3] = Prodrug conversion of the compound after 24 hrs using UV spectroscopic analysis in presence of adenosine deaminase; format: ADME
Summary of the method: (§1)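 Nucleoside at 44 μM (1 ml, phosphate buffer pH 7.4) with 30 μL adenosine deaminase solution. UV spectra taken at 1 min intervals for 30 min. Conversion judged by the spectrum matching 2'-C-methylguanosine. Reaction followed up to 24 h.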

[4] = system: Hepatitis C virus; test: Antiviral activity against Hepatitis C virus subtype 1b replicon in by replicon assay in presence of adenosine deaminase inhibitor pentostatin; format: functional, organism-based; details: Hepacivirus hominis; genotype 1b
Summary of the method: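 Genotype 1b replicon in HUH7 cells, 48 h compound exposure, run with and without the adenosine/adenylate deaminase inhibitor pentostatin.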

[5] = Stability of the compound assessed as half life by NMR analysis in presence of carboxypeptidase Y; format: ADME
Summary of the method: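 Incubation with carboxypeptidase Y in acetone-d6 and Trizma buffer pH 7.6. 31P NMR spectra taken every 7 min over 14 h to follow loss of starting material and intermediate formation.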

[6] = Prodrug conversion of the compound using UV spectroscopic analysis in presence of adenosine deaminase; format: ADME; summary of the method: as §1
[7] = system: Huh-7; test: Prodrug stability in human HuH7 cell lysates assessed as monophosphate formation at pH 7.6 after every 1 hr for 11 hrs by NMR assay; format: ADME, cell-based, Lysate; details: huh-7, pH 7.6, 11 h
Summary of the method: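 HuH7 cell lysate (10^7 cells) in acetone-d6 and Trizma buffer pH 7.6 at 37 °C. 31P NMR taken every 1 h for 11 h. Monophosphate identified by a signal at the shift of an authentic monophosphate.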

Compound | EC50 [2] [µM] | Drug metabolism [3] | Drug metabolism [6] | CC50 [1] [µM] | Activity [4] | half-life [5] [h] | EC90 [2] [µM] | Drug metabolism [7]
CCOc1nc(N)nc2c1ncn2[C@@H]1O[C@H](COP(=O)(N[C@@H](C)C(=O)OC(C)C)Oc2cccc3ccccc23)[C@@H](O)[C@@]1(C)O (stereo not given in full) | 0.14 |  |  | 40 | inactive | 4 |  | 
CCOc1nc(N)nc2c1ncn2[C@@H]1O[C@H](COP(=O)(N[C@@H](C)C(=O)OCC(C)(C)C)Oc2cccc3ccccc23)[C@@H](O)[C@@]1(C)O (stereo not given in full) | 0.008 |  |  | 10 | inactive |  | 0.032 | 
C[C@H](NP(=O)(OC[C@H]1O[C@@H](n2cnc3c(NCCc4ccccc4)nc(N)nc32)[C@](C)(O)[C@@H]1O)Oc1cccc2ccccc12)C(=O)OCC(C)(C)C (stereo not given in full) | 0.27 |  |  | 42 | inactive |  | 1.3 | 
CCOc1nc(N)nc2c1ncn2[C@@H]1O[C@H](COP(=O)(N[C@@H](C)C(=O)OC2CCCCO2)Oc2cccc3ccccc23)[C@@H](O)[C@@]1(C)O (stereo not given in full) | 0.08 |  |  | 47 | inactive |  |  | 
C[C@H](NP(=O)(OC[C@H]1O[C@@H](n2cnc3c(Cl)nc(N)nc32)[C@](C)(O)[C@@H]1O)Oc1cccc2ccccc12)C(=O)OCC(C)(C)C (stereo not given in full) | 0.012 |  |  | 16 | inactive |  | 0.028 | 
C[C@H](NP(=O)(OC[C@H]1O[C@@H](n2cnc3c(NCc4ccccc4)nc(N)nc32)[C@](C)(O)[C@@H]1O)Oc1cccc2ccccc12)C(=O)OCC(C)(C)C (stereo not given in full) | 0.79 |  |  | 15 | inactive |  | 2.7 | 
CCOc1nc(N)nc2c1ncn2[C@@H]1O[C@H](COP(=O)(N[C@@H](C)C(=O)OCc2ccc(F)cc2F)Oc2cccc3ccccc23)[C@@H](O)[C@@]1(C)O (stereo not given in full) | 0.034 |  |  | 17 | inactive |  |  | 
C[C@@]1(O)[C@H](O)[C@@H](CO)O[C@H]1N1C=NC2C(=O)NC(N)=NC21 (stereo not given in full) |  |  | Active |  |  |  |  | 
COc1nc(N)nc2c1ncn2[C@@H]1O[C@H](COP(=O)(N[C@@H](C)C(=O)OCC(C)(C)C)Oc2cccc3ccccc23)[C@@H](O)[C@@]1(C)O (stereo not given in full) [BMS-986094] |  |  |  |  | inactive |  | 0.038 | 
CNc1nc(N)nc2c1ncn2[C@@H]1O[C@H](COP(=O)(N[C@@H](C)C(=O)OCC(C)(C)C)Oc2cccc3ccccc23)[C@@H](O)[C@@]1(C)O (stereo not given in full) | 0.035 |  |  | 38 | inactive |  | 0.103 | 
CCOc1nc(N)nc2c1ncn2[C@@H]1O[C@H](COP(=O)(N[C@H](C(=O)OCC(C)(C)C)C(C)C)Oc2cccc3ccccc23)[C@@H](O)[C@@]1(C)O (stereo not given in full) | 0.17 |  |  | 24 | inactive |  |  | 
CC(C)Oc1nc(N)nc2c1ncn2[C@@H]1O[C@H](COP(=O)(N[C@@H](C)C(=O)OCC(C)(C)C)Oc2cccc3ccccc23)[C@@H](O)[C@@]1(C)O (stereo not given in full) | 0.023 |  |  | 11 | inactive |  | 0.065 | 
COCCCOc1nc(N)nc2c1ncn2[C@@H]1O[C@H](COP(=O)(N[C@@H](C)C(=O)OCC(C)(C)C)Oc2cccc3ccccc23)[C@@H](O)[C@@]1(C)O (stereo not given in full) | 0.043 |  |  | 31 | inactive |  | 0.12 | 
CCOc1nc(N)nc2c1ncn2[C@@H]1O[C@H](COP(=O)(N[C@@H](C)C(=O)O[C@@H](C)c2ccccc2)Oc2cccc3ccccc23)[C@@H](O)[C@@]1(C)O (stereo not given in full) | 0.085 |  |  | 12 | inactive |  |  | Active
CSc1nc(N)nc2c1ncn2[C@@H]1O[C@H](COP(=O)(N[C@@H](C)C(=O)OCC(C)(C)C)Oc2cccc3ccccc23)[C@@H](O)[C@@]1(C)O (stereo not given in full) | 0.037 |  |  | 41 | inactive |  | 0.16 | 
CCOc1nc(N)nc2c1ncn2[C@@H]1O[C@H](COP(=O)(N[C@@H](C)C(=O)OCc2ccccc2)Oc2cccc3ccccc23)[C@@H](O)[C@@]1(C)O (stereo not given in full) | 0.04 |  |  | 11 | inactive |  |  | 
C[C@@]1(O)[C@H](O)[C@@H](CO)O[C@H]1n1cnc2c(NCCc3ccccc3)nc(N)nc21 | 24 |  |  | > 100 |  |  |  | 

Second part, led by results:

EC50 [2] [µM] | Drug metabolism [3] | Drug metabolism [6] | Compound | CC50 [1] [µM] | Activity [4] | half-life [5] [h] | EC90 [2] [µM] | Drug metabolism [7]
11 | Not Active |  | CSc1nc(N)nc2c1ncn2[C@@H]1O[C@H](CO)[C@@H](O)[C@@]1(C)O | > 100 |  |  |  | 
9.3 |  |  | CC(C)Oc1nc(N)nc2c1ncn2[C@@H]1O[C@H](CO)[C@@H](O)[C@@]1(C)O | > 100 |  |  |  | 
13 | Not Active |  | CNc1nc(N)nc2c1ncn2[C@@H]1O[C@H](CO)[C@@H](O)[C@@]1(C)O | > 100 |  |  |  | 
30 |  |  | C[C@@]1(O)[C@H](O)[C@@H](CO)O[C@H]1n1cnc2c(NCc3ccccc3)nc(N)nc21 |  |  |  |  | 
8.8 |  | Active | CCOc1nc(N)nc2c1ncn2[C@@H]1O[C@H](CO)[C@@H](O)[C@@]1(C)O | > 100 |  |  |  | 
8.5 |  |  | C[C@@]1(O)[C@H](O)[C@@H](CO)O[C@H]1n1cnc2c(Cl)nc(N)nc21 | > 100 |  |  |  | 
4.6 |  |  | COc1nc(N)nc2c1ncn2[C@@H]1O[C@H](CO)[C@@H](O)[C@@]1(C)O [BETA-2'-C-METHYL-6-O-METHYL GUANOSINE] | > 100 |  |  |  | 
12 |  |  | COCCCOc1nc(N)nc2c1ncn2[C@@H]1O[C@H](CO)[C@@H](O)[C@@]1(C)O | > 100 |  |  |  | 
